Laboratory results from ChEMBL document CHEMBL4346672, “Antimicrobial and KPC/AmpC inhibitory activity of functionalized benzosiloxaboroles” (Eur J Med Chem, 2019).
In brackets after ≈: the same amount, converted by molar mass. Activity calls are given as the source filed them. The calls are words filed in the database; no cut-off is given here.

Experiments:
[1] = tested on: Klebsiella pneumoniae; assay: Antibacterial activity against Klebsiella pneumoniae ATCC 13883 assessed as fold reduction of MIC in presence of efflux pump inhibitor PAbetaN incubated for 18 hrs by broth microdilution method; type: functional
Summary of the method: (§1)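 MICs determined with and without PAβN at 50 mg/L in Mueller-Hinton broth containing 1 mM MgSO₄. 2-fold serial dilutions per CLSI. Fold change taken from the paired MICs after 35 °C, 18 h.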

[2] = tested on: Staphylococcus aureus; assay: Antibacterial activity against Staphylococcus aureus ATCC 6538P assessed as diameter of zone inhibition measured after 18 hrs by CLSI disc diffusion method; type: functional
Summary of the method: (§2)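 Disc diffusion on Mueller-Hinton II agar. Compounds dissolved in DMSO. Strains stored at -80 °C and subcultured twice on tryptic soy agar before testing. Inhibition zones read after 35 °C, 18 h.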

[3] = tested on: Serratia marcescens; assay: Antibacterial activity against Serratia marcescens ATCC 13880 assessed as fold reduction of MIC in presence of efflux pump inhibitor PAbetaN incubated for 18 hrs by broth microdilution method; type: functional; summary of the method: as §1
[4] = tested on: Candida parapsilosis; assay: Antifungal activity against Candida parapsilosis ATCC 22019 assessed as diameter of zone inhibition incubated for 24 hrs by CLSI disc diffusion method; type: functional
Summary of the method: (§3)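 Yeast disc diffusion on Mueller-Hinton agar supplemented with 2% glucose and 0.5 mg/L methylene blue. Compounds in DMSO. Yeasts subcultured on Sabouraud dextrose agar before testing. Zones read after 35 °C, 24 h.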

[5] = tested on: Staphylococcus aureus; assay: Antibacterial activity against Staphylococcus aureus ATCC 6538P measured after 18 hrs by CLSI broth dilution method; type: functional
Summary of the method: (§4)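 Broth MIC in Mueller-Hinton II broth following CLSI, compounds dissolved in DMSO. Strains subcultured twice on tryptic soy agar before testing. Growth read after 35 °C, 18 h.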

[6] = tested on: Pichia kudriavzevii; assay: Antifungal activity against Candida krusei ATCC 6258 assessed as diameter of zone inhibition incubated for 24 hrs by CLSI disc diffusion method; type: functional; summary of the method: as §3
[7] = tested on: Burkholderia cepacia; assay: Antibacterial activity against Burkholderia cepacia ATCC 25416 assessed as diameter of zone inhibition measured after 18 hrs by CLSI disc diffusion method; type: functional; summary of the method: as §2
[8] = tested on: Escherichia coli; assay: Antibacterial activity against Escherichia coli ATCC 25922 assessed as diameter of zone inhibition measured after 18 hrs by CLSI disc diffusion method; type: functional; summary of the method: as §2
[9] = tested on: Escherichia coli; assay: Antibacterial activity against Escherichia coli ATCC 25922 assessed as fold reduction of MIC in presence of efflux pump inhibitor PAbetaN incubated for 18 hrs by CLSI broth microdilution method; type: functional; summary of the method: as §1
[10] = tested on: Bacillus subtilis; assay: Antibacterial activity against Bacillus subtilis ATCC 6633 assessed as diameter of zone inhibition measured after 18 hrs by CLSI disc diffusion method; type: functional; summary of the method: as §2
[11] = tested on: Pseudomonas aeruginosa; assay: Antibacterial activity against Pseudomonas aeruginosa ATCC 27853 measured after 18 hrs by CLSI broth dilution method; type: functional; details: ATCC 27853, 18 h; summary of the method: as §4
[12] = tested on: Acinetobacter baumannii; assay: Antibacterial activity against Acinetobacter baumannii ATCC 19606 assessed as diameter of zone inhibition measured after 18 hrs by CLSI disc diffusion method; type: functional; summary of the method: as §2
[13] = tested on: Pseudomonas aeruginosa; assay: Antibacterial activity against Pseudomonas aeruginosa ATCC 27853 assessed as diameter of zone inhibition measured after 18 hrs by CLSI disc diffusion method; type: functional, organism-based; summary of the method: as §2
[14] = tested on: Acinetobacter baumannii; assay: Antibacterial activity against Acinetobacter baumannii ATCC 19606 assessed as fold reduction of MIC in presence of efflux pump inhibitor PAbetaN incubated for 18 hrs by broth microdilution method; type: functional; summary of the method: as §1
[15] = tested on: Meyerozyma guilliermondii; assay: Antifungal activity against Candida guilliermondii IBA 155 assessed as diameter of zone inhibition incubated for 24 hrs by CLSI disc diffusion method; type: functional; summary of the method: as §3
[16] = tested on: Serratia marcescens; details: ATCC 13880
[17] = tested on: Enterococcus faecalis; assay: Antibacterial activity against Enterococcus faecalis ATCC 29212 measured after 18 hrs by CLSI broth dilution method; type: functional; details: ATCC 29212, 18 h; summary of the method: as §4
[18] = tested on: Enterobacter cloacae; assay: Antibacterial activity against Enterobacter cloacae DSM 6234 assessed as fold reduction of MIC in presence of efflux pump inhibitor PAbetaN incubated for 18 hrs by broth microdilution method; type: functional; summary of the method: as §1
[19] = tested on: Candida albicans; assay: Antifungal activity against Candida albicans ATCC 90028 assessed as diameter of zone inhibition incubated for 24 hrs by CLSI disc diffusion method; type: functional; summary of the method: as §3
[20] = tested on: Enterobacter cloacae; assay: Antibacterial activity against Enterobacter cloacae DSM 6234 assessed as diameter of zone inhibition measured after 18 hrs by CLSI disc diffusion method; type: functional; summary of the method: as §2
[21] = tested on: Proteus mirabilis; assay: Antibacterial activity against Proteus mirabilis ATCC 12453 measured after 18 hrs by CLSI broth dilution method; type: functional; details: ATCC 12453, 18 h; summary of the method: as §4
[22] = tested on: Pichia kudriavzevii; assay: Antifungal activity against Candida krusei ATCC 6258 assessed as decrease in fungal cell growth at 0.78 to 12.5 mg/L incubated for 24 hrs by CLSI broth dilution method; type: functional; details: ATCC 6258, 24 h
Summary of the method: (§5)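 Yeast broth dilution in RPMI 1640 with 2% glucose, compounds in DMSO. Yeasts pre-grown on Sabouraud dextrose agar. Growth read after 35 °C, 24 h.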

[23] = tested on: Proteus mirabilis; assay: Antibacterial activity against Proteus mirabilis ATCC 12453 assessed as fold reduction of MIC in presence of efflux pump inhibitor PAbetaN incubated for 18 hrs by broth microdilution method; type: functional; summary of the method: as §1
[24] = tested on: Staphylococcus epidermidis; assay: Antibacterial activity against Staphylococcus epidermidis ATCC 12228 assessed as diameter of zone inhibition measured after 18 hrs by CLSI disc diffusion method; type: functional; summary of the method: as §2
[25] = tested on: Acinetobacter baumannii; assay: Antibacterial activity against Acinetobacter baumannii ATCC 19606 measured after 18 hrs by CLSI broth dilution method; type: functional; details: ATCC 19606, 18 h; summary of the method: as §4
[26] = tested on: Saccharomyces cerevisiae; assay: Antifungal activity against Saccharomyces cerevisiae ATCC 9763 assessed as decrease in fungal cell growth at 0.78 to 12.5 mg/L incubated for 24 hrs by CLSI broth dilution method; type: functional; details: ATCC 9763, 24 h
Summary of the method: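 Yeast strain subcultured on Sabouraud dextrose agar for 24–48 h at 30 °C before testing. Compounds dissolved in DMSO.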

[27] = tested on: Bordetella bronchiseptica; assay: Antibacterial activity against Bordetella bronchiseptica ATCC 4617 assessed as diameter of zone inhibition measured after 18 hrs by CLSI disc diffusion method; type: functional; summary of the method: as §2
[28] = tested on: Candida tropicalis; assay: Antifungal activity against Candida tropicalis IBA 171 assessed as diameter of zone inhibition incubated for 24 hrs by CLSI disc diffusion method; type: functional; summary of the method: as §3
[29] = tested on: Enterococcus faecium; assay: Antibacterial activity against Enterococcus faecium ATCC 6057 assessed as diameter of zone inhibition measured after 18 hrs by CLSI disc diffusion method; type: functional; summary of the method: as §2
[30] = tested on: Klebsiella pneumoniae; assay: Antibacterial activity against Klebsiella pneumoniae ATCC 13883 measured after 18 hrs by CLSI broth dilution method; type: functional; details: ATCC 13883, 18 h; summary of the method: as §4
[31] = tested on: Escherichia coli; assay: Antibacterial activity against Escherichia coli ATCC 25922 measured after 18 hrs by CLSI broth dilution method; type: functional; details: ATCC 25922, 18 h; summary of the method: as §4
[32] = tested on: Staphylococcus epidermidis; assay: Antibacterial activity against Staphylococcus epidermidis ATCC 12228 measured after 18 hrs by CLSI broth dilution method; type: functional; details: ATCC 12228, 18 h; summary of the method: as §4
[33] = Dissociation constant, pKa1 of compound in 0.1 M NaOH by potentiometric analysis; type: physicochemical
[34] = tested on: Meyerozyma guilliermondii; assay: Antifungal activity against Candida guilliermondii IBA 155 assessed as decrease in fungal cell growth at 0.78 to 12.5 mg/L incubated for 24 hrs by CLSI broth dilution method; type: functional; details: IBA 155, 24 h; summary of the method: as §5

| SMILES | fold change (FC) [1] | diameter of the inhibition zone (DIZ) [2] | fold change (FC) [3] | diameter of the inhibition zone (DIZ) [4] | MIC [5] | diameter of the inhibition zone (DIZ) [6] | diameter of the inhibition zone (DIZ) [7] | diameter of the inhibition zone (DIZ) [8] | fold change (FC) [9] | diameter of the inhibition zone (DIZ) [10] | MIC [11] | diameter of the inhibition zone (DIZ) [12] | diameter of the inhibition zone (DIZ) [13] | fold change (FC) [14] | diameter of the inhibition zone (DIZ) [15] | DIZ [16] | MIC [17] | fold change (FC) [18] | diameter of the inhibition zone (DIZ) [19] | diameter of the inhibition zone (DIZ) [20] | further results |
| --- | --- | --- | --- | --- | --- | --- | --- | --- | --- | --- | --- | --- | --- | --- | --- | --- | --- | --- | --- | --- | --- |
| C[Si]1(C)OB(O)c2c(F)c3c(c(F)c21)B(O)OC3 | 16 | 30 mm | 16 | inactive | 6.25 µg/mL (≈ 23.2 µM) | inactive | 23 mm | inactive | 8 | 29 mm | > 400 µg/mL | 15 mm | inactive | 8 | inactive | inactive | 25 µg/mL (≈ 92.6 µM) | 8 | inactive | 17 mm | MIC [21]: 200 µg/mL (≈ 741 µM); MIC [22]: > 400 µg/mL; fold change (FC) [23]: 4; diameter of the inhibition zone (DIZ) [24]: 35 mm; MIC [25]: 400 µg/mL (≈ 1480 µM); MIC [26]: > 400 µg/mL; diameter of the inhibition zone (DIZ) [27]: inactive; diameter of the inhibition zone (DIZ) [28]: inactive; diameter of the inhibition zone (DIZ) [29]: 28 mm; MIC [30]: 200 µg/mL (≈ 741 µM); MIC [31]: 200 µg/mL (≈ 741 µM); MIC [32]: 6.25 µg/mL (≈ 23.2 µM); pKa [33]: 4.7; MIC [34]: > 400 µg/mL |
| C[Si]1(C)OB(O)c2cc(F)c(C=O)c(F)c21 | 4 | 21 mm | 4 | inactive | 200 µg/mL (≈ 826 µM) | inactive | inactive | inactive | 4 | 14 mm | > 400 µg/mL | inactive | inactive | 4 | inactive | inactive | 400 µg/mL (≈ 1650 µM) | 16 | inactive | inactive | MIC [21]: > 400 µg/mL; MIC [22]: 25 µg/mL (≈ 103 µM); fold change (FC) [23]: 2; diameter of the inhibition zone (DIZ) [24]: 22 mm; MIC [25]: > 400 µg/mL; MIC [26]: 50 µg/mL (≈ 207 µM); diameter of the inhibition zone (DIZ) [27]: inactive; diameter of the inhibition zone (DIZ) [28]: inactive; diameter of the inhibition zone (DIZ) [29]: inactive; MIC [30]: > 400 µg/mL; MIC [31]: > 400 µg/mL; MIC [32]: 100 µg/mL (≈ 413 µM); pKa [33]: 4.9; MIC [34]: 200 µg/mL (≈ 826 µM) |
